# Data from ChEMBL document CHEMBL3244277, “Study of trans-cyclopropylbis (diketopiperazine) and chelating agents related to ICRF 159. Cytotoxicity, mutagenicity, and effects on scheduled and unscheduled DNA synthesis” (J Med Chem, 1977).
# Columns and labels:
# [1] = Cytotoxicity against chinese hamster V79-4 cells assessed as survival using 5 x 10^5 cells per plate at 10^-3 M after 24 hrs; type: cell-based, Cricetulus griseus; settings: read-out: Survival
# How it was run: (§1)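 Chinese hamster V-79A cells were seeded in 100-mm dishes, allowed to attach for 2 h, then exposed for 24 h to drug diluted from PBS stocks into Eagle's MEM with 15% fetal calf serum. Cells were rinsed twice in Hank's salt solution and grown drug-free for 7 days at 37 °C in 5% CO2. Colonies were stained with hematoxylin/eosin and counted; each value is the mean of eight plates.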
# [2] = Cytotoxicity against chinese hamster V79-4 cells assessed as survival using 1 x 10^5 cells per plate at 10^-3 M after 24 hrs; type: cell-based, Cricetulus griseus; settings: read-out: Survival; how it was run: as §1
# [3] = Cytotoxicity against chinese hamster V79-4 cells assessed as survival using 5 x 10^5 cells per plate at 10^-4 M after 24 hrs; type: cell-based, Cricetulus griseus; settings: read-out: Survival; how it was run: as §1
# [4] = Cytotoxicity against chinese hamster V79-4 cells assessed as survival using 1 x 10^5 cells per plate at 10^-4 M after 24 hrs; type: cell-based, Cricetulus griseus; settings: read-out: Survival; how it was run: as §1
# [5] = Cytotoxicity against chinese hamster V79-4 cells assessed as survival using 5 x 10^5 cells per plate at […] after 24 hrs; type: cell-based, Cricetulus griseus; settings: read-out: Survival
# [6] = Cytotoxicity against chinese hamster V79-4 cells assessed as survival using 1 x 10^5 cells per plate at […] after 24 hrs; type: cell-based, Cricetulus griseus; settings: read-out: Survival
# V79-4 [7] = experiment: Mutagenicity in chinese hamster V79-4 cells assessed as mutation frequency measured per 5 x 10^5 cells per plate at 10^-4 M after 24 hrs relative to control; type: toxicity, cell-based, Cricetulus griseus; settings: v79-4, 24 h, 100 µM
# How it was run: (§2)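 V-79A cells plated at 5×10⁵ or 1×10⁵ per dish in MEM + 5% FCS and allowed 2 h to attach. Exposed 24 h at 37 °C to 10⁻³–10⁻⁵ M drug or none, washed in PBS, then grown 12 days in MEM + 10% FCS with 10⁻³ M ouabain. Resistant colonies were counted after hematoxylin/eosin staining, averaging 20 plates, and expressed per 5×10⁵ cells.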
# V79-4 [8] = experiment: Mutagenicity in chinese hamster V79-4 cells assessed as mutation frequency measured per 1 x 10^5 cells per plate at 10^-4 M after 24 hrs relative to control; type: toxicity, cell-based, Cricetulus griseus; settings: v79-4, 24 h, 100 µM
# V79-4 [9] = experiment: Mutagenicity in chinese hamster V79-4 cells assessed as mutation frequency measured per 5 x 10^5 cells per plate at 10^-5 M after 24 hrs relative to control; type: toxicity, cell-based, Cricetulus griseus; settings: v79-4, 24 h, 10 µM; how it was run: as §2
# V79-4 [10] = experiment: Inhibition of scheduled DNA synthesis in chinese hamster V79-4 cells assessed as DNA synthesis at 10^-3 M measured at 10 hrs by [3H]thymidine uptake /autoradiography (reference value: 83.3 %); type: functional, Cricetulus griseus; design: scale not given: the % may be the effect or the level left
# V79-4 [11] = experiment: Inhibition of scheduled DNA synthesis in chinese hamster V79-4 cells assessed as DNA synthesis at 10^-4 M measured at 10 hrs by [3H]thymidine uptake /autoradiography (reference value: 83.3 %); type: functional, Cricetulus griseus; design: scale not given: the % may be the effect or the level left
# V79-4 [12] = experiment: Inhibition of scheduled DNA synthesis in chinese hamster V79-4 cells assessed as DNA synthesis at 10^-5 M measured at 10 hrs by [3H]thymidine uptake /autoradiography (reference value: 83.3 %); type: functional, Cricetulus griseus; design: scale not given: the % may be the effect or the level left
# V79-4 [13] = experiment: Induction of unscheduled DNA synthesis in chinese hamster V79-4 cells assessed as DNA synthesis at 10^-3 M measured at 8 hrs by [3H]thymidine uptake /autoradiography in presence of 2 x 10^-3 M hydroxyurea; settings: Cricetulus griseus, v79-4, 8 h, 1000 µM
# V79-4 [14] = experiment: Induction of unscheduled DNA synthesis in chinese hamster V79-4 cells assessed as DNA synthesis at 10^-4 to 10^-5 M measured at 0 to 5 hrs by [3H]thymidine uptake /autoradiography in presence of 2 x 10^-3 M hydroxyurea; settings: Cricetulus griseus
# V79-4 [15] = experiment: Inhibition of scheduled DNA synthesis in chinese hamster V79-4 cells assessed as DNA synthesis at 10^-3 M measured at 10 hrs by [3H]thymidine uptake /autoradiography (reference value: 81.7 %); type: functional, Cricetulus griseus; design: scale not given: the % may be the effect or the level left
# V79-4 [16] = experiment: Inhibition of scheduled DNA synthesis in chinese hamster V79-4 cells assessed as DNA synthesis at 10^-4 M measured at 10 hrs by [3H]thymidine uptake /autoradiography (reference value: 81.7 %); type: functional, Cricetulus griseus; design: scale not given: the % may be the effect or the level left
# V79-4 [17] = experiment: Inhibition of scheduled DNA synthesis in chinese hamster V79-4 cells assessed as DNA synthesis at 10^-5 M measured at 10 hrs by [3H]thymidine uptake /autoradiography (reference value: 81.7 %); type: functional, Cricetulus griseus; design: scale not given: the % may be the effect or the level left
# V79-4 [18] = experiment: Induction of unscheduled DNA synthesis in chinese hamster V79-4 cells assessed as DNA synthesis at 10^-3 to 10^-5 M measured at 8 hrs by [3H]thymidine uptake /autoradiography in presence of 2 x 10^-3 M hydroxyurea; settings: Cricetulus griseus, v79-4, 8 h
# V79-4 [19] = experiment: Inhibition of scheduled DNA synthesis in chinese hamster V79-4 cells assessed as DNA synthesis at 10^-3 M measured at 10 hrs by [3H]thymidine uptake /autoradiography (reference value: 85.2 %); type: functional, Cricetulus griseus; design: scale not given: the % may be the effect or the level left
# V79-4 [20] = experiment: Inhibition of scheduled DNA synthesis in chinese hamster V79-4 cells assessed as DNA synthesis at 10^-4 M measured at 10 hrs by [3H]thymidine uptake /autoradiography (reference value: 85.2 %); type: functional, Cricetulus griseus; design: scale not given: the % may be the effect or the level left
# V79-4 [21] = experiment: Inhibition of scheduled DNA synthesis in chinese hamster V79-4 cells assessed as DNA synthesis at 10^-5 M measured at 10 hrs by [3H]thymidine uptake /autoradiography (reference value: 85.2 %); type: functional, Cricetulus griseus; design: scale not given: the % may be the effect or the level left
# V79-4 [22] = experiment: Induction of unscheduled DNA synthesis in chinese hamster V79-4 cells assessed as DNA synthesis at 10^-3 to 10^-5 M measured at 0 to 8 hrs by [3H]thymidine uptake /autoradiography in presence of 2 x 10^-3 M hydroxyurea; settings: Cricetulus griseus
SMILES,"viability at 24 h, 1000 µM [1]","viability at 24 h, 1000 µM [2]","viability at 24 h, 100 µM [3]","viability at 24 h, 100 µM [4]","viability at 24 h, 10 µM [5]","viability at 24 h, 10 µM [6]",Activity (V79-4 [13]),Activity (V79-4 [14]),further results
COC(=O)CN(CC(=O)OC)[C@@H]1C[C@H]1N(CC(=O)OC)CC(=O)OC (relative stereo),0.02%,0.02%,2%,2%,90%,90%,,,
O=C1CN([C@H]2C[C@@H]2N2CC(=O)NC(=O)C2)CC(=O)N1 (relative stereo),30%,30%,50%,50%,70%,70%,Toxic,Non-toxic,Activity (V79-4 [7]): Non-toxic; Activity (V79-4 [8]): Non-toxic; Activity (V79-4 [9]): Non-toxic; Activity (V79-4 [10]): 76.3%; Activity (V79-4 [11]): 78.3%; Activity (V79-4 [12]): 82.2%
CC(CN(CC(=O)O)CC(=O)O)N(CC(=O)O)CC(=O)O (centres undefined),1%,,85%,85%,94%,94%,Toxic,Non-toxic,Activity (V79-4 [15]): 61.1%; Activity (V79-4 [16]): 64.7%; Activity (V79-4 [17]): 69.2%; Activity (V79-4 [18]): Toxic
O=C(O)CN(CC(=O)O)[C@@H]1C[C@H]1N(CC(=O)O)CC(=O)O (relative stereo),0.04%,,0.6%,,10%,10%,,,Activity (V79-4 [19]): 7.3%; Activity (V79-4 [20]): 75.5%; Activity (V79-4 [21]): 83.8%; Activity (V79-4 [22]): Toxic
